Reference: ChEMBL document CHEMBL4020830, “Design, Synthesis, and Evaluation of a Novel Series of Indole Sulfonamide Peroxisome Proliferator Activated Receptor (PPAR) α/γ/δ Triple Activators: Discovery of Lanifibranor, a New Antifibrotic Clinical Candidate” (J Med Chem, 2018)

Key:
Type in all cases: cell-based
[1] = biological target: T1, Peroxisome proliferator-activated receptor delta (Homo sapiens) (UniProt Q03181); assay: Transactivation of human GAL4-fused PPARdelta LBD expressed in African green monkey COS7 cells co-expressing 5Gal4 pGL3 TK Luc after overnight incubation by luciferase reporter gene assay relative to GW501516
T1 sequence (whole entry): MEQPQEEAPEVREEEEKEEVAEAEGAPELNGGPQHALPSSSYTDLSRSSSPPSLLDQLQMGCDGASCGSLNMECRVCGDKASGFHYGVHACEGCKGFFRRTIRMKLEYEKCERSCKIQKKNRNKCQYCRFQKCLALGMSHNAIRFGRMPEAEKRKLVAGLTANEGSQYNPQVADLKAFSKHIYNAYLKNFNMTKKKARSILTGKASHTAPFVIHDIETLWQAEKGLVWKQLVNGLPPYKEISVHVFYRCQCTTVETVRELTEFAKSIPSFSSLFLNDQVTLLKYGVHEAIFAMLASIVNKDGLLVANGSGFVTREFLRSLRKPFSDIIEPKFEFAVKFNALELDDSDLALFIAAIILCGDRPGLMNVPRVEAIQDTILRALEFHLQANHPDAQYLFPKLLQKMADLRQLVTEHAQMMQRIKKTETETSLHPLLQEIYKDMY
Outline: (§1)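 Cell-based Gal-4 transactivation assay in COS-7 cells transfected with PPARα, PPARδ or PPARγ ligand-binding domain. EC50 and Emax were derived, with Emax as maximum activation in percent of control. EC50s are means of at least two independent experiments performed in triplicate.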

[2] = biological target: T2, Peroxisome proliferator-activated receptor gamma (Homo sapiens, UniProt P37231); assay: Transactivation of human GAL4-fused PPARgamma LBD expressed in African green monkey COS7 cells co-expressing 5Gal4 pGL3 TK Luc after overnight incubation by luciferase reporter gene assay; outline: as §1
T2 sequence (P37231 whole entry): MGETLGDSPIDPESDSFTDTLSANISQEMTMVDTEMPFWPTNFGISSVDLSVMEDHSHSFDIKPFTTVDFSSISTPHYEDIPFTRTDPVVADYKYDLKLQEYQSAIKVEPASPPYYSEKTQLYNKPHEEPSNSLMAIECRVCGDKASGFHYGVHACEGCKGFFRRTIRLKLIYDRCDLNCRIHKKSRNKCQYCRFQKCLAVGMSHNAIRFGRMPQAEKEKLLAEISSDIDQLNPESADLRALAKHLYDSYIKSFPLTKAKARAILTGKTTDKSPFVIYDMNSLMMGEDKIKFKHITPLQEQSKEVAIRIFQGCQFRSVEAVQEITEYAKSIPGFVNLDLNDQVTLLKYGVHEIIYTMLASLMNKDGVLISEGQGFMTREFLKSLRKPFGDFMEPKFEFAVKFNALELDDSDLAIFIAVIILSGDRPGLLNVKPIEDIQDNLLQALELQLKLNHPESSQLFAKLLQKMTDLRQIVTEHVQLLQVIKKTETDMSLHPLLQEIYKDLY

[3] = biological target: T3, Peroxisome proliferator-activated receptor gamma (Homo sapiens) (UniProt P37231); assay: Transactivation of human GAL4-fused PPARgamma LBD expressed in African green monkey COS7 cells co-expressing 5Gal4 pGL3 TK Luc after overnight incubation by luciferase reporter gene assay relative to rosiglitazone; outline: as §1
T3 sequence (whole entry): T2 sequence (P37231 whole entry)

[4] = biological target: T4, Peroxisome proliferator-activated receptor alpha (Homo sapiens, UniProt Q07869); assay: Transactivation of human GAL4-fused PPARalpha LBD expressed in African green monkey COS7 cells co-expressing 5Gal4 pGL3 TK Luc after overnight incubation by luciferase reporter gene assay; outline: as §1
T4 sequence (Q07869 whole entry): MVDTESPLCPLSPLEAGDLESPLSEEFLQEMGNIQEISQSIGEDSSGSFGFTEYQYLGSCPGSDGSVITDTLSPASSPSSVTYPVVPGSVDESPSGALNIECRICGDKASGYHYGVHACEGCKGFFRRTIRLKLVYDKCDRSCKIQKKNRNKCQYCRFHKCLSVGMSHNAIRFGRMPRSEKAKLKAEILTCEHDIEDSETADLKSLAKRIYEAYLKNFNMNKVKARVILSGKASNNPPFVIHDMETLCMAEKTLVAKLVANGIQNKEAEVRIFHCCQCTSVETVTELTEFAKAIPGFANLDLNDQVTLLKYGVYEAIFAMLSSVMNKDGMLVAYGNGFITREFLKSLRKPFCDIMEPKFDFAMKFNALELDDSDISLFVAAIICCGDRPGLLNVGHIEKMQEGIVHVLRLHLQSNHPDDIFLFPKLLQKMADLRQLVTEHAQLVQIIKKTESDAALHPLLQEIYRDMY

[5] = biological target: T5, Peroxisome proliferator-activated receptor alpha (Homo sapiens) (UniProt Q07869); assay: Transactivation of human GAL4-fused PPARalpha LBD expressed in African green monkey COS7 cells co-expressing 5Gal4 pGL3 TK Luc after overnight incubation by luciferase reporter gene assay relative to fenofibric acid; outline: as §1
T5 sequence (whole entry): T4 sequence (Q07869 whole entry)

[6] = biological target: T6, Peroxisome proliferator-activated receptor delta (Homo sapiens, UniProt Q03181); assay: Transactivation of human GAL4-fused PPARdelta LBD expressed in African green monkey COS7 cells co-expressing 5Gal4 pGL3 TK Luc after overnight incubation by luciferase reporter gene assay; outline: as §1
T6 sequence (Q03181 whole entry): T1 sequence (whole entry)

Row | SMILES | Emax [1] [%] | EC50 [2] [nM] | Emax [3] [%] | EC50 [4] [nM] | Emax [5] [%] | EC50 [6] [nM]
1 | COc1ccc(S(=O)(=O)n2c(CCCC(=O)O)cc3cc(Cl)ccc32)cc1 | < 20 | 72 | 25 | 419 | 26 | 
2 | Cc1cccc(S(=O)(=O)n2c(CCCC(=O)O)cc3cc(Cl)ccc32)c1 | 42 | 75 | 46 | 1250 | 59 | 1350
3 | O=C(O)CCCc1cc2cc(Cl)ccc2n1S(=O)(=O)c1ccc2ccccc2c1 | < 20 | 35 | 34 |  | < 20 | 
4 | COc1ccccc1S(=O)(=O)n1c(CCCC(=O)O)cc2cc(C(F)(F)F)ccc21 | < 20 | 1250 | 35 | > 5000 | 35 | 
5 | COc1cccc(S(=O)(=O)n2c(CCCC(=O)O)cc3cc(Cl)ccc32)c1 | 43 | 72 | 48 | 305 | 40 | 1230
6 | CN1CCOc2ccc(S(=O)(=O)n3c(CCCC(=O)O)cc4cc(Cl)ccc43)cc21 | 54 | 16 | 48 | 410 | 113 | 697
7 | COc1ccc(S(=O)(=O)n2c(CCCC(=O)O)cc3cc(C(F)(F)F)ccc32)cc1 | 24 | 82 | 38 | 764 | 55 | 1260
8 | O=C(O)COCc1cc2cc(Cl)ccc2n1S(=O)(=O)c1ccccc1 | < 20 |  | < 20 |  | < 20 | 
9 | COc1cccc(S(=O)(=O)n2c(CCCC(=O)O)cc3cc(C(F)(F)F)ccc32)c1 | 28 | 65 | 46 | 1160 | 37 | 1610
10 | O=C(O)CCCc1cc2cc(Cl)ccc2n1S(=O)(=O)c1ccc2nsnc2c1 | 35 | 153 | 67 | > 5000 | 81 | > 5000
11 | CC(C)(CCc1cc2cc(Cl)ccc2n1S(=O)(=O)c1ccccc1)C(=O)O | < 20 | 910 | 32 | 160 | 90 | 
12 | O=C(O)CCCc1cc2cc(Cl)ccc2n1S(=O)(=O)c1cccc2ccccc12 | < 20 | 265 | 36 | 901 | 67 | 
13 | O=C(O)CCCc1cc2cc(C(F)(F)F)ccc2n1S(=O)(=O)c1ccc(OC(F)(F)F)cc1 | 28 | 573 | 32 | 1960 | 40 | 2100
14 | O=C(O)CCCc1cc2cc(Cl)ccc2n1S(=O)(=O)c1ccc2c(c1)OCO2 | 43 | 71 | 45 | 790 | 77 | 977
15 | O=C(O)CCCc1cc2cc(C(F)(F)F)ccc2n1S(=O)(=O)c1ccc2ncsc2c1 | 79 | 147 | 70 | 1620 | 82 | 1120
16 | Nc1nc2ccc(S(=O)(=O)n3c(CCCC(=O)O)cc4cc(Cl)ccc43)cc2o1 | 66 | 378 | 52 | > 5000 | 44 | 1390
17 | COc1ccc2c(c1)cc(CCCC(=O)O)n2S(=O)(=O)c1ccccc1 | < 20 |  | < 20 |  | < 20 | 
18 | O=C(O)CCCCc1cc2cc(Cl)ccc2n1S(=O)(=O)c1ccccc1 | < 20 |  | < 20 |  | < 20 | 
19 | O=C(O)CCCc1cc2cc(C(F)(F)F)ccc2n1S(=O)(=O)c1ccccc1Cl | < 20 | > 5000 | 45 | > 5000 | 104 | 
20 | Cc1nc2ccc(S(=O)(=O)n3c(CCCC(=O)O)cc4cc(Cl)ccc43)cc2s1 | 27 | 11 | 36 |  | < 20 | 441
